pKd: −log10 of the molar value. Converted amounts (≈) assume the structure as drawn. The source made the active and inactive calls. The calls are words filed in the database; no cut-off is given here.
Assays:
Enterococcus faecium = experiment: Antibacterial activity against Enterococcus faecium 7130724 by broth microdilution method; assay type: functional
Enterococcus faecalis [1] = experiment: Antibacterial activity against Enterococcus faecalis NB04025 infected in CD1 mouse assessed as mouse survival up to 5 days; assay type: functional; conditions: NB04025, 120 h
Method in brief: (§1)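 Female CD1 mice (21–25 g) were infected ip with 1 × 10^8 CFU/mouse, 10–100× the minimal lethal dose. E. faecalis NB04025 was given in 50% rat fecal extract and S. aureus ATCC 49951 in 0.9% NaCl. Compound was given by iv tail-vein bolus at 1 and 5 h post-inoculation, at several dose levels (6 mice/group). ED50 with 95% CI was derived by probit analysis of day-5 survival.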

Staphylococcus aureus [2] = experiment: Antibacterial activity against Staphylococcus aureus A4.018 by broth microdilution method; assay type: functional
[3] = Antibacterial activity against Clostridium difficile ATCC 43255 by broth microdilution method; assay type: functional; conditions: Clostridioides difficile
Method in brief: (§2)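 Broth microdilution MICs were run per CLSI M07-A8 (2009). The strain panel included C. difficile ATCC 43255, E. faecalis ATCC 29212 and S. pyogenes ATCC BAA-595.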

Enterococcus faecalis [4] = experiment: Antibacterial activity against Enterococcus faecalis ATCC 29212 by broth microdilution method; assay type: functional; method in brief: as §2
Escherichia coli = experiment: Inhibition of protein synthesis in Escherichia coli S30 extract at 2 uM after 75 mins by luciferase based luminescence assay relative to GE2270A; assay type: functional
Staphylococcus aureus [5] = experiment: Antibacterial activity against Staphylococcus aureus ATCC 49951 infected in CD1 mouse assessed as mouse survival up to 5 days; assay type: functional; conditions: ATCC 49951, 120 h; method in brief: as §1
Streptococcus pyogenes = experiment: Antibacterial activity against Streptococcus pyogenes ATCC BAA-595 by broth microdilution method; assay type: functional; method in brief: as §2
[6] = Binding affinity to Escherichia coli GDPNP-labelled EF-Tu by surface plasmon resonance analysis
[7] = test system: Clostridium difficile ATCC 43255; experiment: Antibacterial activity against Clostridium difficile ATCC 43255 infected in golden syrian hamster assessed as decrease in toxin level in cecum after 21 days by ELISA; assay type: functional; conditions: Caecum
Method in brief: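 In the clindamycin-pretreated, C. difficile-infected hamster model, oral compound was given once daily on days 1–5. Surviving animals were euthanized at study end (day 21). Cecal homogenates were assayed for C. difficile toxins A and B by Tox A/B II ELISA per kit directions.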

[8] = Antibacterial activity against Clostridium difficile ATCC 43255 infected in golden syrian hamster assessed as survival rate at 20 mg/kg, po qd administered days 1 to 5 measured on days 6 to 21; assay type: functional; conditions: Clostridioides difficile
Method in brief: (§3)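 Golden Syrian hamsters got clindamycin 10 mg/kg sc on day −1. On day 0 they were gavaged with ~7.5 × 10^6 CFU C. difficile ATCC 43255 (0.75 mL). From 24 h post-infection they were dosed orally once daily for up to 5 days (8/dose), in a NaOH/PEG-400/2.5% Cremophor EL solution diluted in pH 7.4 PBS. Vehicle controls were included, and animals were observed twice daily through day 21.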

[9] = Antibacterial activity against Clostridium difficile ATCC 43255 infected in golden syrian hamster assessed as survival rate at 2 mg/kg, po qd administered days 1 to 5 measured on days 6 to 21; assay type: functional; conditions: Clostridioides difficile; method in brief: as §3
[10] = Drug level in Clostridium difficile infected golden syrian hamster cecum at 20 mg/kg, po qd administered for 5 days measured at 1 hr post dose; assay type: ADME, organism-based, Mesocricetus auratus, Caecum; design: dose 20 mg/kg, route oral; conditions: read-out: Drug uptake
Method in brief: (§4)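 C. difficile-infected hamsters received 20 mg/kg orally (0.6 mL at 3.3 mg/mL) once daily for 5 days. At 1 and 3 h after the fifth dose, 3 animals per time point were sampled: plasma (K2-EDTA, cardiac puncture) and cecal contents. Cecal contents were homogenized in PBS/25% acetonitrile (final 1:25 dilution). Samples were protein-precipitated with acetonitrile containing glyburide internal standard.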

[11] = Plasma concentration in Clostridium difficile infected golden syrian hamster at 20 mg/kg, po qd administered for 5 days measured at 3 hrs post dose; assay type: ADME, organism-based, Mesocricetus auratus; design: dose 20 mg/kg, route oral; conditions: in vivo, 3 h, BLD = below limit of detection; method in brief: as §4
[12] = Plasma concentration in Clostridium difficile infected golden syrian hamster at 20 mg/kg, po qd administered for 5 days measured at 1 hr post dose; assay type: ADME, organism-based, Mesocricetus auratus; design: dose 20 mg/kg, route oral; conditions: golden Syrian, plasma; method in brief: as §4
[13] = Drug level in Clostridium difficile infected golden syrian hamster cecum at 20 mg/kg, po qd administered for 5 days measured at 3 hrs post dose; assay type: ADME, organism-based, Mesocricetus auratus, Caecum; design: dose 20 mg/kg, route oral; conditions: read-out: Drug uptake; method in brief: as §4
[14] = Antibacterial activity against Clostridium difficile ATCC 43255 infected in golden syrian hamster assessed as survival rate at 0.2 mg/kg, po qd administered days 1 to 5 measured on days 6 to 21; assay type: functional; conditions: Clostridioides difficile; method in brief: as §3

Compound | MIC (Enterococcus faecium) [µg/mL] | ED50 (Enterococcus faecalis [1]) [mg/kg] | MIC (Staphylococcus aureus [2]) [µg/mL] | MIC [3] [µg/mL] | MIC (Enterococcus faecalis [4]) [µg/mL] | inhibition at 2 µM (Escherichia coli) [%] | ED50 (Staphylococcus aureus [5]) [mg/kg] | MIC (Streptococcus pyogenes) [µg/mL] | pKd [6] | Activity [7] | survival at 20 mg/kg [8] [%] | survival at 2 mg/kg [9] [%] | concentration at 1 h [10] [µM] | Cp [11] | concentration at 1 h [12] [µM] | concentration at 3 h [13] [µM] | survival at 0.2 mg/kg [14] [%]
CNC(=O)C[C@@H]1NC(=O)c2csc(n2)-c2ccc(-c3nc(N(CCCCCCC(=O)O)C(=O)O[C@H]4CC[C@H](C(=O)O)CC4)cs3)nc2-c2csc(n2)-c2csc(n2)[C@H]([C@@H](O)c2ccccc2)NC(=O)CNC(=O)c2nc(sc2COC)[C@H](C(C)C)NC(=O)c2nc1sc2C | 0.125 (≈ 0.0896 µM) | 1 | 0.25 (≈ 0.179 µM) | 0.06 (≈ 0.043 µM) | < 0.06 | 67 | 6.6 | 2 (≈ 1.43 µM) |  |  |  |  |  |  |  |  | 
CNC(=O)C[C@@H]1NC(=O)c2csc(n2)-c2ccc(-c3nc(N(CCCCCC(=O)O)C(=O)O[C@H]4CC[C@H](C(=O)O)CC4)cs3)nc2-c2csc(n2)-c2csc(n2)[C@H]([C@@H](O)c2ccccc2)NC(=O)CNC(=O)c2nc(sc2COC)[C@H](C(C)C)NC(=O)c2nc1sc2C | < 0.06 | 0.8 | 0.125 (≈ 0.0905 µM) | 0.06 (≈ 0.0435 µM) | < 0.06 | 67 | 9.6 | 1 (≈ 0.724 µM) | 8.22 |  |  |  |  |  |  |  | 
CN[C@H](CC(C)C)C(=O)N[C@H]1C(=O)N[C@@H](CC(N)=O)C(=O)N[C@H]2C(=O)N[C@H]3C(=O)N[C@H](C(=O)N[C@H](C(=O)O)c4cc(O)cc(O)c4-c4cc3ccc4O)[C@H](O)c3ccc(c(Cl)c3)Oc3cc2cc(c3O[C@@H]2O[C@H](CO)[C@@H](O)[C@H](O)[C@H]2O[C@H]2C[C@](C)(N)[C@H](O)[C@H](C)O2)Oc2ccc(cc2Cl)[C@H]1O [VANCOMYCIN] |  |  |  |  |  |  |  |  |  | Active | 25 |  |  |  |  |  | 
CNC(=O)C[C@@H]1NC(=O)c2csc(n2)-c2ccc(-c3nc(N(CCCC(=O)O)C(=O)OCCCC(=O)O)cs3)nc2-c2csc(n2)-c2csc(n2)[C@H]([C@@H](O)c2ccccc2)NC(=O)CNC(=O)c2nc(sc2COC)[C@H](C(C)C)NC(=O)c2nc1sc2C | 0.5 (≈ 0.381 µM) | 11 | 1 (≈ 0.762 µM) | 0.03 (≈ 0.0229 µM) | 0.5 (≈ 0.381 µM) |  | 11 | 2 (≈ 1.52 µM) | 8.10 | Active | 100 | 100 | 129 | BLD | 0.0639 | 72 | 0
CNC(=O)C[C@@H]1NC(=O)c2csc(n2)-c2ccc(-c3nc(N(CCCCC(=O)O)C(=O)OCC4CC4C(=O)O)cs3)nc2-c2csc(n2)-c2csc(n2)[C@H]([C@@H](O)c2ccccc2)NC(=O)CNC(=O)c2nc(sc2COC)[C@H](C(C)C)NC(=O)c2nc1sc2C (some centres undefined) | 0.5 (≈ 0.374 µM) |  | 0.25 (≈ 0.187 µM) | 0.03 (≈ 0.0224 µM) | 0.125 (≈ 0.0934 µM) | 67 |  | 2 (≈ 1.49 µM) |  |  |  |  |  |  |  |  | 
CNC(=O)C[C@@H]1NC(=O)c2csc(n2)-c2ccc(-c3nc(N(CCCCC(=O)O)C(=O)O[C@H]4CC[C@](CCCCC(=O)O)(C(=O)O)CC4)cs3)nc2-c2csc(n2)-c2csc(n2)[C@H]([C@@H](O)c2ccccc2)NC(=O)CNC(=O)c2nc(sc2COC)[C@H](C(C)C)NC(=O)c2nc1sc2C | 1 (≈ 0.682 µM) |  | 1 (≈ 0.682 µM) | 0.03 (≈ 0.0205 µM) | 0.5 (≈ 0.341 µM) | 50 |  | 4 (≈ 2.73 µM) |  |  |  |  |  |  |  |  | 
CNC(=O)C[C@@H]1NC(=O)c2csc(n2)-c2ccc(-c3nc(N(CC(CC(=O)O)OC)C(=O)O[C@H]4CC[C@H](C(=O)O)CC4)cs3)nc2-c2csc(n2)-c2csc(n2)[C@H]([C@@H](O)c2ccccc2)NC(=O)CNC(=O)c2nc(sc2COC)[C@H](C(C)C)NC(=O)c2nc1sc2C (some centres undefined) | 1 (≈ 0.723 µM) |  | 1 (≈ 0.723 µM) | 0.06 (≈ 0.0434 µM) | 1 (≈ 0.723 µM) | 67 |  | 4 (≈ 2.89 µM) |  |  |  |  |  |  |  |  | 
CNC(=O)C[C@@H]1NC(=O)c2csc(n2)-c2ccc(-c3nc(N(CCCCC(=O)O)C(=O)OCc4ccc(C(=O)O)cn4)cs3)nc2-c2csc(n2)-c2csc(n2)[C@H]([C@@H](O)c2ccccc2)NC(=O)CNC(=O)c2nc(sc2COC)[C@H](C(C)C)NC(=O)c2nc1sc2C | 1 (≈ 0.727 µM) |  | 2 (≈ 1.45 µM) | 0.125 (≈ 0.0909 µM) | 1 (≈ 0.727 µM) | 67 |  | 4 (≈ 2.91 µM) |  |  |  |  |  |  |  |  | 

From ChEMBL document CHEMBL2062386, “Discovery of LFF571: an investigational agent for Clostridium difficile infection” (J Med Chem, 2012)
